Assay results taken from ChEMBL document CHEMBL5058577, “EUbOPEN Chemogenomics Library 2 (Multiplex)” (2022).

System: HEK-293T
Assay: Multiplex assay against HEK293T
Type: toxicity, cell-based
Conditions: human
How it was run: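 Live cells were stained at seeding with Hoechst33342, BioTracker Green Microtubule Cytoskeleton Dye, MitoTracker Red and Annexin V Alexa Fluor 680, then imaged on a CQ1 microscope at 37°C and 5% CO2 after compound addition. CellPathfinder machine-learning gating split cells into Hoechst high-intensity objects or normal cells. Normal cells were split into healthy, pyknosed or fragmented nuclei, and pyknosed cells into mitotic or apoptotic. Tubulin, mitochondrial-mass and membrane-permeability phenotypes are per cents of healthy-nucleus cells.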

[1] = 12 h, 1 µM, compound concentration 1 uM, replicate 1
[2] = 12 h, 1 µM, compound concentration 1 uM, replicate 2
[3] = 12 h, 10 µM, compound concentration 10 uM, replicate 1
[4] = 12 h, 10 µM, compound concentration 10 uM, replicate 2
[5] = 24 h, 1 µM, compound concentration 1 uM, replicate 1
[6] = 24 h, 1 µM, compound concentration 1 uM, replicate 2
[7] = 24 h, 10 µM, compound concentration 10 uM, replicate 1
[8] = 24 h, 10 µM, compound concentration 10 uM, replicate 2
[9] = 48 h, 1 µM, compound concentration 1 uM, replicate 1
[10] = 48 h, 1 µM, compound concentration 1 uM, replicate 2
[11] = 48 h, 10 µM, compound concentration 10 uM, replicate 1
[12] = 48 h, 10 µM, compound concentration 10 uM, replicate 2

O=C(NCCO)c1cccc(-c2cc(Nc3ccc(OC(F)(F)F)cc3)ncn2)c1
Population Apoptotic (%) [1]: 27%
Population Fragmented Nuclei (%) [1]: 7%
Population Healthy Nuclei (%) [1]: 78%
Population Hoechst High Intensity Objects (%) [1]: 8%
Population Membrane Permeable-Phenotype (%) [1]: 0%
Population Mitochondria Different-Phenotype (%) [1]: 47%
Population Mitotic Cells (%) [1]: 72%
Population Normal (%) [1]: 91%
Population Pyknosed Nuclei (%) [1]: 13%
Population Tubulin-Different-Phenotype (%) [1]: 23%
Total Cell Count [1]: 409
Population Apoptotic (%) [2]: 40%
Population Fragmented Nuclei (%) [2]: 4%
Population Healthy Nuclei (%) [2]: 77%
Population Hoechst High Intensity Objects (%) [2]: 6%
Population Mitochondria Different-Phenotype (%) [2]: 60%
Population Mitotic Cells (%) [2]: 59%
Population Normal (%) [2]: 93%
Population Pyknosed Nuclei (%) [2]: 17%
Population Tubulin-Different-Phenotype (%) [2]: 16%
Total Cell Count [2]: 262
Population Apoptotic (%) [3]: 55%
Population Fragmented Nuclei (%) [3]: 6%
Population Healthy Nuclei (%) [3]: 76%
Population Hoechst High Intensity Objects (%) [3]: 10%
Population Membrane Permeable-Phenotype (%) [3]: 0%
Population Mitochondria Different-Phenotype (%) [3]: 69%
Population Mitotic Cells (%) [3]: 44%
Population Normal (%) [3]: 89%
Population Pyknosed Nuclei (%) [3]: 17%
Population Tubulin-Different-Phenotype (%) [3]: 49%
Total Cell Count [3]: 374
Population Apoptotic (%) [4]: 63%
Population Fragmented Nuclei (%) [4]: 5%
Population Healthy Nuclei (%) [4]: 73%
Population Hoechst High Intensity Objects (%) [4]: 12%
Population Mitochondria Different-Phenotype (%) [4]: 74%
Population Mitotic Cells (%) [4]: 36%
Population Normal (%) [4]: 87%
Population Pyknosed Nuclei (%) [4]: 21%
Population Tubulin-Different-Phenotype (%) [4]: 26%
Total Cell Count [4]: 325
Population Apoptotic (%) [5]: 26%
Population Fragmented Nuclei (%) [5]: 11%
Population Healthy Nuclei (%) [5]: 78%
Population Hoechst High Intensity Objects (%) [5]: 4%
Population Membrane Permeable-Phenotype (%) [5]: 0%
Population Mitochondria Different-Phenotype (%) [5]: 21%
Population Mitotic Cells (%) [5]: 73%
Population Normal (%) [5]: 95%
Population Pyknosed Nuclei (%) [5]: 10%
Population Tubulin-Different-Phenotype (%) [5]: 15%
Total Cell Count [5]: 538
Population Apoptotic (%) [6]: 41%
Population Fragmented Nuclei (%) [6]: 7%
Population Healthy Nuclei (%) [6]: 79%
Population Hoechst High Intensity Objects (%) [6]: 6%
Population Mitochondria Different-Phenotype (%) [6]: 38%
Population Mitotic Cells (%) [6]: 58%
Population Normal (%) [6]: 93%
Population Pyknosed Nuclei (%) [6]: 13%
Population Tubulin-Different-Phenotype (%) [6]: 17%
Total Cell Count [6]: 331
Population Apoptotic (%) [7]: 39%
Population Fragmented Nuclei (%) [7]: 5%
Population Healthy Nuclei (%) [7]: 80%
Population Hoechst High Intensity Objects (%) [7]: 7%
Population Membrane Permeable-Phenotype (%) [7]: 0%
Population Mitochondria Different-Phenotype (%) [7]: 61%
Population Mitotic Cells (%) [7]: 60%
Population Normal (%) [7]: 92%
Population Pyknosed Nuclei (%) [7]: 14%
Population Tubulin-Different-Phenotype (%) [7]: 38%
Total Cell Count [7]: 447
Population Apoptotic (%) [8]: 50%
Population Fragmented Nuclei (%) [8]: 6%
Population Healthy Nuclei (%) [8]: 77%
Population Hoechst High Intensity Objects (%) [8]: 14%
Population Mitochondria Different-Phenotype (%) [8]: 56%
Population Mitotic Cells (%) [8]: 50%
Population Normal (%) [8]: 85%
Population Pyknosed Nuclei (%) [8]: 15%
Population Tubulin-Different-Phenotype (%) [8]: 22%
Total Cell Count [8]: 354
Population Apoptotic (%) [9]: 17%
Population Fragmented Nuclei (%) [9]: 12%
Population Healthy Nuclei (%) [9]: 80%
Population Hoechst High Intensity Objects (%) [9]: 3%
Population Membrane Permeable-Phenotype (%) [9]: 2%
Population Mitochondria Different-Phenotype (%) [9]: 17%
Population Mitotic Cells (%) [9]: 82%
Population Normal (%) [9]: 96%
Population Pyknosed Nuclei (%) [9]: 7%
Population Tubulin-Different-Phenotype (%) [9]: 13%
Total Cell Count [9]: 897
Population Apoptotic (%) [10]: 37%
Population Fragmented Nuclei (%) [10]: 9%
Population Healthy Nuclei (%) [10]: 79%
Population Hoechst High Intensity Objects (%) [10]: 5%
Population Membrane Permeable-Phenotype (%) [10]: 0%
Population Mitochondria Different-Phenotype (%) [10]: 23%
Population Mitotic Cells (%) [10]: 62%
Population Normal (%) [10]: 94%
Population Pyknosed Nuclei (%) [10]: 10%
Population Tubulin-Different-Phenotype (%) [10]: 9%
Total Cell Count [10]: 476
Population Apoptotic (%) [11]: 41%
Population Fragmented Nuclei (%) [11]: 10%
Population Healthy Nuclei (%) [11]: 79%
Population Hoechst High Intensity Objects (%) [11]: 8%
Population Membrane Permeable-Phenotype (%) [11]: 1%
Population Mitochondria Different-Phenotype (%) [11]: 36%
Population Mitotic Cells (%) [11]: 58%
Population Normal (%) [11]: 91%
Population Pyknosed Nuclei (%) [11]: 10%
Population Tubulin-Different-Phenotype (%) [11]: 18%
Total Cell Count [11]: 595
Population Apoptotic (%) [12]: 58%
Population Fragmented Nuclei (%) [12]: 16%
Population Healthy Nuclei (%) [12]: 72%
Population Hoechst High Intensity Objects (%) [12]: 17%
Population Membrane Permeable-Phenotype (%) [12]: 0%
Population Mitotic Cells (%) [12]: 41%
Population Normal (%) [12]: 82%
Population Pyknosed Nuclei (%) [12]: 11%
Population Tubulin-Different-Phenotype (%) [12]: 13%
Total Cell Count [12]: 504

O=C(NCC(=O)N1CC[C@H](N[C@H]2CC[C@@](O)(c3ccc(-c4ncccn4)cn3)CC2)C1)c1cccc(C(F)(F)F)c1 [PF-4136309]
Population Apoptotic (%) [1]: 44%
Population Fragmented Nuclei (%) [1]: 6%
Population Healthy Nuclei (%) [1]: 80%
Population Hoechst High Intensity Objects (%) [1]: 4%
Population Membrane Permeable-Phenotype (%) [1]: 0%
Population Mitochondria Different-Phenotype (%) [1]: 41%
Population Mitotic Cells (%) [1]: 56%
Population Normal (%) [1]: 95%
Population Pyknosed Nuclei (%) [1]: 13%
Population Tubulin-Different-Phenotype (%) [1]: 32%
Total Cell Count [1]: 393
Population Apoptotic (%) [2]: 34%
Population Fragmented Nuclei (%) [2]: 5%
Population Hoechst High Intensity Objects (%) [2]: 6%
Population Mitochondria Different-Phenotype (%) [2]: 56%
Population Mitotic Cells (%) [2]: 66%
Population Normal (%) [2]: 93%
Population Tubulin-Different-Phenotype (%) [2]: 15%
Total Cell Count [2]: 389
Population Apoptotic (%) [3]: 39%
Population Fragmented Nuclei (%) [3]: 7%
Population Healthy Nuclei (%) [3]: 76%
Population Hoechst High Intensity Objects (%) [3]: 7%
Population Membrane Permeable-Phenotype (%) [3]: 0%
Population Mitochondria Different-Phenotype (%) [3]: 53%
Population Mitotic Cells (%) [3]: 60%
Population Normal (%) [3]: 92%
Population Pyknosed Nuclei (%) [3]: 15%
Population Tubulin-Different-Phenotype (%) [3]: 55%
Total Cell Count [3]: 358
Population Apoptotic (%) [4]: 48%
Population Fragmented Nuclei (%) [4]: 3%
Population Healthy Nuclei (%) [4]: 81%
Population Hoechst High Intensity Objects (%) [4]: 6%
Population Mitochondria Different-Phenotype (%) [4]: 75%
Population Mitotic Cells (%) [4]: 51%
Population Normal (%) [4]: 93%
Population Pyknosed Nuclei (%) [4]: 14%
Population Tubulin-Different-Phenotype (%) [4]: 45%
Total Cell Count [4]: 295
Population Apoptotic (%) [5]: 25%
Population Fragmented Nuclei (%) [5]: 10%
Population Healthy Nuclei (%) [5]: 80%
Population Hoechst High Intensity Objects (%) [5]: 2%
Population Membrane Permeable-Phenotype (%) [5]: 0%
Population Mitochondria Different-Phenotype (%) [5]: 26%
Population Mitotic Cells (%) [5]: 74%
Population Normal (%) [5]: 97%
Population Pyknosed Nuclei (%) [5]: 9%
Population Tubulin-Different-Phenotype (%) [5]: 15%
Total Cell Count [5]: 561
Population Apoptotic (%) [6]: 39%
Population Fragmented Nuclei (%) [6]: 8%
Population Hoechst High Intensity Objects (%) [6]: 5%
Population Mitochondria Different-Phenotype (%) [6]: 31%
Population Mitotic Cells (%) [6]: 60%
Population Normal (%) [6]: 94%
Population Pyknosed Nuclei (%) [6]: 11%
Population Tubulin-Different-Phenotype (%) [6]: 13%
Total Cell Count [6]: 485
Population Apoptotic (%) [7]: 35%
Population Fragmented Nuclei (%) [7]: 10%
Population Healthy Nuclei (%) [7]: 73%
Population Hoechst High Intensity Objects (%) [7]: 7%
Population Membrane Permeable-Phenotype (%) [7]: 1%
Population Mitochondria Different-Phenotype (%) [7]: 39%
Population Mitotic Cells (%) [7]: 64%
Population Normal (%) [7]: 92%
Population Pyknosed Nuclei (%) [7]: 16%
Population Tubulin-Different-Phenotype (%) [7]: 36%
Total Cell Count [7]: 450
Population Apoptotic (%) [8]: 57%
Population Fragmented Nuclei (%) [8]: 8%
Population Healthy Nuclei (%) [8]: 80%
Population Hoechst High Intensity Objects (%) [8]: 5%
Population Membrane Permeable-Phenotype (%) [8]: 0%
Population Mitochondria Different-Phenotype (%) [8]: 54%
Population Mitotic Cells (%) [8]: 42%
Population Normal (%) [8]: 94%
Population Pyknosed Nuclei (%) [8]: 11%
Population Tubulin-Different-Phenotype (%) [8]: 27%
Total Cell Count [8]: 384
Population Apoptotic (%) [9]: 18%
Population Fragmented Nuclei (%) [9]: 16%
Population Healthy Nuclei (%) [9]: 78%
Population Hoechst High Intensity Objects (%) [9]: 0%
Population Membrane Permeable-Phenotype (%) [9]: 1%
Population Mitochondria Different-Phenotype (%) [9]: 14%
Population Mitotic Cells (%) [9]: 81%
Population Normal (%) [9]: 99%
Population Pyknosed Nuclei (%) [9]: 4%
Population Tubulin-Different-Phenotype (%) [9]: 9%
Total Cell Count [9]: 1007
Population Apoptotic (%) [10]: 27%
Population Healthy Nuclei (%) [10]: 77%
Population Hoechst High Intensity Objects (%) [10]: 2%
Population Membrane Permeable-Phenotype (%) [10]: 0%
Population Mitochondria Different-Phenotype (%) [10]: 16%
Population Mitotic Cells (%) [10]: 72%
Population Normal (%) [10]: 97%
Population Pyknosed Nuclei (%) [10]: 5%
Population Tubulin-Different-Phenotype (%) [10]: 11%
Total Cell Count [10]: 907
Population Apoptotic (%) [11]: 31%
Population Fragmented Nuclei (%) [11]: 13%
Population Healthy Nuclei (%) [11]: 75%
Population Hoechst High Intensity Objects (%) [11]: 5%
Population Membrane Permeable-Phenotype (%) [11]: 0%
Population Mitochondria Different-Phenotype (%) [11]: 34%
Population Mitotic Cells (%) [11]: 68%
Population Normal (%) [11]: 94%
Population Pyknosed Nuclei (%) [11]: 11%
Population Tubulin-Different-Phenotype (%) [11]: 23%
Total Cell Count [11]: 636
Population Apoptotic (%) [12]: 43%
Population Fragmented Nuclei (%) [12]: 11%
Population Healthy Nuclei (%) [12]: 79%
Population Hoechst High Intensity Objects (%) [12]: 4%
Population Mitochondria Different-Phenotype (%) [12]: 46%
Population Mitotic Cells (%) [12]: 56%
Population Normal (%) [12]: 95%
Population Pyknosed Nuclei (%) [12]: 8%
Population Tubulin-Different-Phenotype (%) [12]: 30%
Total Cell Count [12]: 468
